Measurements from ChEMBL document CHEMBL4665766, “Synthesis and in vitro evaluation of vanillin derivatives as multi-target therapeutics for the treatment of Alzheimer's disease” (Bioorg Med Chem Lett, 2020).
Activity calls are given as the source filed them. The calls are words filed in the database; no cut-off is given here.

Biological target: Cholinesterase (Equus caballus) (UniProt P81908)
Sequence (P81908 whole entry): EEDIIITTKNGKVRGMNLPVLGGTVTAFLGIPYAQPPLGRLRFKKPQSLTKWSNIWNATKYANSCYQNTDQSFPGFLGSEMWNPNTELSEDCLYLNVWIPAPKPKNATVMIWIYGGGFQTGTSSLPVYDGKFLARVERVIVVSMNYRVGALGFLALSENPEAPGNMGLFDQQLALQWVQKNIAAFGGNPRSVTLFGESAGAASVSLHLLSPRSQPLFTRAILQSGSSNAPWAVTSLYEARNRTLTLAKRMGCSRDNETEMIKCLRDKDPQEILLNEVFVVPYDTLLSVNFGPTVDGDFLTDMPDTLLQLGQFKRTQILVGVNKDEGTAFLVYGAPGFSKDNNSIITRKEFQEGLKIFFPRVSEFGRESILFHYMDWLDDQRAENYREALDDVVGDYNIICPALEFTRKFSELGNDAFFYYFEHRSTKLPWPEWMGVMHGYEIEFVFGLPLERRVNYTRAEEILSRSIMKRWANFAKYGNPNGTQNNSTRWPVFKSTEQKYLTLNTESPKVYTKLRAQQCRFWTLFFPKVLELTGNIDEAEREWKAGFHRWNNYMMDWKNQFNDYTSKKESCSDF
Assay: Potency index, ratio of neostigmine IC50 to test compound IC50 for inhibition of equine BuChE
Conditions: not given
`COc1cc(CN(CCCN2C(=O)c3cccc4cccc(c34)C2=O)Cc2ccc(O)c(OC)c2)ccc1O` showed a Ratio IC50 of 10.

Test system: not listed separately
Assay: Potency index, ratio of test compound trolox equivalent to vanillin trolox equivalent for antioxidant activity assessed as ferric ion reducing activity by FRAP assay
Format: functional
Conditions: not given
Work on `COc1cc(CN(CCCN2C(=O)c3cccc4cccc(c34)C2=O)Cc2ccc(O)c(OC)c2)ccc1O` yielded a Ratio of 25.

Biological target: Cholinesterase (Equus caballus) (UniProt P81908)
Assay: Potency index, ratio of rivastigmine IC50 to test compound IC50 for inhibition of equine BuChE
Conditions: not given
Compound `COc1cc(CN(CCCN2C(=O)c3cccc4cccc(c34)C2=O)Cc2ccc(O)c(OC)c2)ccc1O` has a Ratio IC50 of 3.

Test system: not listed separately
Assay: Selectivity index, ratio of IC50 for electric eel AChE to IC50 for equine BuChE
Conditions: not given
Method in brief: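 Ratio of Ellman-assay IC50 values, AChE IC50 divided by BuChE IC50. Electric eel AChE was diluted 1/100 with acetylthiocholine substrate. Equine BuChE was diluted 3/100 with butyrylthiocholine substrate. Both enzymes were preincubated with compound and DTNB for 10 min at 37°C, given 10 min with substrate, and read at 415 nm.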
With `COc1cc(CNCCCCN2C(=O)c3cccc4cccc(c34)C2=O)ccc1O` the Ratio IC50 was 15.2.
`CN(C)C(=O)Oc1cccc([N+](C)(C)C)c1` [NEOSTIGMINE] gave a Ratio IC50 of 2.56.
Work on `COc1cc(CNCCCCCCN2C(=O)c3ccccc3C2=O)ccc1O` yielded a Ratio IC50 of 12.6.
Work on `COc1cc(CN(CCCN2C(=O)c3cccc4cccc(c34)C2=O)Cc2ccc(O)c(OC)c2)ccc1O` yielded a Ratio IC50 of 53.1.
`COc1cc(CNCCCCCCCN2C(=O)c3cccc4cccc(c34)C2=O)ccc1O` showed a Ratio IC50 of 2.22.

Biological target: Acetylcholinesterase (Electrophorus electricus) (UniProt O42275)
Sequence (O42275 24-633 limits assumed): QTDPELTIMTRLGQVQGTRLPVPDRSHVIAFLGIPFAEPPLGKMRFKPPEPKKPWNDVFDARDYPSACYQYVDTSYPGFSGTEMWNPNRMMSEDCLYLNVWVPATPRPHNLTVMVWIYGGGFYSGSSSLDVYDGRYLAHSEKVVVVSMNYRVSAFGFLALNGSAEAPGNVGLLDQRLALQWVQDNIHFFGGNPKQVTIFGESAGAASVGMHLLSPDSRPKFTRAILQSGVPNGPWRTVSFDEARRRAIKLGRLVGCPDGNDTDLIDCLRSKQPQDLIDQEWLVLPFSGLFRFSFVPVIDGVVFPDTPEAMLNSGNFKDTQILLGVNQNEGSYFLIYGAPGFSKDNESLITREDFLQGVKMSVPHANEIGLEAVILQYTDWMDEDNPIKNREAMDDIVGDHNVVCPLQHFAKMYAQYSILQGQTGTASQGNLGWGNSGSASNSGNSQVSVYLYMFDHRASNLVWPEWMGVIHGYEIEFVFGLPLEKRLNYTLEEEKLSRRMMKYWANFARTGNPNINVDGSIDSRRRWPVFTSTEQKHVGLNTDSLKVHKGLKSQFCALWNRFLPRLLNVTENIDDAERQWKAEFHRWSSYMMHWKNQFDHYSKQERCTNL
Assay: (§1) Inhibition of electric eel AChE by Ellman's method
Conditions: not given
Method in brief: (§2)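 Electrophorus electricus AChE stock at 22 U/mL in 20 mM Tris HCl (pH 7.5), diluted 1/100 before use. Compound dilution series in methanol (≤1% DMSO) was preincubated with enzyme and DTNB solution (3 mM, phosphate/Hepes 0.05 M/0.09 M, pH 7.5) for 10 min at 37°C. Acetylthiocholine iodide solution (15 mM) was then added for a further 10 min, and A415 was read. IC50 is the 50% activity inhibition point, from 3 independent experiments.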
In the case of `COc1cc(C=O)ccc1O` [VANILLIN], the inhibition is reported as “inactive”.

Biological target: Acetylcholinesterase (Electrophorus electricus, UniProt O42275)
Sequence (O42275 whole entry): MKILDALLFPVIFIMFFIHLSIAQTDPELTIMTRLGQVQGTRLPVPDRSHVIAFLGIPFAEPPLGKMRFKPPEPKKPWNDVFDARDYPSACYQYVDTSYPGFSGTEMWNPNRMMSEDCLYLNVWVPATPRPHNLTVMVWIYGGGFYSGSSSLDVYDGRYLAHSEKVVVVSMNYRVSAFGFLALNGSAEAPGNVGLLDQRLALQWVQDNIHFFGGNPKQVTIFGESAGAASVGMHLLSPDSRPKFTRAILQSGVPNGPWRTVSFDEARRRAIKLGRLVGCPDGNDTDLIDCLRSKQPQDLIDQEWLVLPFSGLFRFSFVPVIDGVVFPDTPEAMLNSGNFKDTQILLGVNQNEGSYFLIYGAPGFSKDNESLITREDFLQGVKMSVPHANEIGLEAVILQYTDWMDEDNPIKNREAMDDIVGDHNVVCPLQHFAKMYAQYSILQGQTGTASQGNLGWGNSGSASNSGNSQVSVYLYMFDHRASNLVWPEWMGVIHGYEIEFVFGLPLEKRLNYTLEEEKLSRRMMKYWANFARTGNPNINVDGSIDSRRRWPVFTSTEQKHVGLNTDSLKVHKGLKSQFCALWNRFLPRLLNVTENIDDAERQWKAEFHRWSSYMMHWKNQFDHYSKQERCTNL
Assay: as §1
Conditions: not given
Method in brief: as §2
With `COc1cc(CNCCCCN2C(=O)c3cccc4cccc(c34)C2=O)ccc1O` the IC50 was 13.7 µM.
Work on `CN(C)C(=O)Oc1cccc([N+](C)(C)C)c1` [NEOSTIGMINE] yielded an IC50 of 7.5 µM.
With `COc1cc(CNCCCCCCN2C(=O)c3ccccc3C2=O)ccc1O` the IC50 was 4.67 µM.
`COc1cc(CN(CCCN2C(=O)c3cccc4cccc(c34)C2=O)Cc2ccc(O)c(OC)c2)ccc1O` gave an IC50 of 14.3 µM.
`COc1cc(CNCCCCCCCN2C(=O)c3cccc4cccc(c34)C2=O)ccc1O` showed an IC50 of 3.33 µM.

Test system: not listed separately
Assay: Potency index, ratio of trolox to test compound for antioxidant activity assessed as trolox equivalent of AAPH scavenging activity by ORAC fluorescein assay
Format: functional
Conditions: not given
Method in brief: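 Compounds from 10 mM DMSO stocks and Trolox diluted in 75 mM phosphate buffer, pH 7.4. […] with 25 nM sodium fluorescein (solution concentration), then 0.15 M AAPH solution added. Fluorescence (ex 485, em 525 nm) […]. TE from comparing the slopes of Trolox and compound calibration curves; mean ± SD of 3 independent experiments.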
Compound `COc1cc(CN(CCCN2C(=O)c3cccc4cccc(c34)C2=O)Cc2ccc(O)c(OC)c2)ccc1O` has a Ratio of 10.

Biological target: Cholinesterase (Equus caballus, UniProt P81908)
Sequence (P81908 whole entry): as the sequence (P81908 whole entry) above
Assay: (§3) Inhibition of equine BuChE by Ellman's method
Conditions: not given
Method in brief: (§4)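 Equine serum BuChE stock at 22 U/mL in 20 mM Tris HCl (pH 7.5), diluted 3/100 before use. Methanol dilutions of compound (≤1% DMSO) were preincubated 10 min at 37°C with enzyme and 3 mM DTNB solution (phosphate/Hepes buffer, pH 7.5). Butyrylthiocholine iodide solution (15 mM) was then added, with 10 min further incubation, and absorbance was read at 415 nm. IC50 (50% activity inhibited) was taken from 3 independent experiments.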
Work on `COc1cc(CNCCCCN2C(=O)c3cccc4cccc(c34)C2=O)ccc1O` yielded an IC50 of 0.9 µM.
Work on `CN(C)C(=O)Oc1cccc([N+](C)(C)C)c1` [NEOSTIGMINE] yielded an IC50 of 2.93 µM.
`COc1cc(CNCCCCCCN2C(=O)c3ccccc3C2=O)ccc1O` showed an IC50 of 0.37 µM.
`COc1cc(CN(CCCN2C(=O)c3cccc4cccc(c34)C2=O)Cc2ccc(O)c(OC)c2)ccc1O` gave an IC50 of 0.27 µM.
In the case of `COc1cc(CNCCCCCCCN2C(=O)c3cccc4cccc(c34)C2=O)ccc1O`, the IC50 is reported as 1.5 µM.

Biological target: Cholinesterase (Equus caballus) (UniProt P81908)
Assay: as §3
Conditions: not given
Method in brief: as §4
With `COc1cc(C=O)ccc1O` [VANILLIN] the inhibition was “inactive”.

Test system: not listed separately
Assay: Antioxidant activity assessed as increase in total ferric ion reducing activity using FeCl3.H2O and TPTZ by measuring trolox equivalents at pH 3.6 measured at different time interval up to 150 mins by microplate reader based FRAP assay
Format: functional
Parameters: unit not given here
Conditions: time min <=150
With `COc1cc(CNCCCCN2C(=O)c3cccc4cccc(c34)C2=O)ccc1O` the Activity was 0.26.
Work on `COc1cc(C=O)ccc1O` [VANILLIN] yielded an Activity of 0.02.
In the case of `COc1cc(CNCCCCCCN2C(=O)c3ccccc3C2=O)ccc1O`, the Activity is reported as 0.23.
In the case of `COc1cc(CN(CCCN2C(=O)c3cccc4cccc(c34)C2=O)Cc2ccc(O)c(OC)c2)ccc1O`, the Activity is reported as 0.49.
`COc1cc(CNCCCNC(=O)c2ccccc2CO)ccc1O` gave an Activity of 0.96.
`COc1cc(CNCCCCCCCN2C(=O)c3cccc4cccc(c34)C2=O)ccc1O` showed an Activity of 0.34.

Test system: not listed separately
Assay: Antioxidant activity assessed as DPPH free radical scavenging activity after 1 hr by microplate reader based assay
Format: functional
Conditions: not given
`COc1cc(CNCCCCN2C(=O)c3cccc4cccc(c34)C2=O)ccc1O` gave an IC50 of 62 µM.
With `COc1cc(C=O)ccc1O` [VANILLIN] the IC50 was 7920 µM.
With `COc1cc(CNCCCCCCN2C(=O)c3ccccc3C2=O)ccc1O` the IC50 was 82.3 µM.
`COc1cc(CN(CCCN2C(=O)c3cccc4cccc(c34)C2=O)Cc2ccc(O)c(OC)c2)ccc1O` showed an IC50 of 16.7 µM.
In the case of `COc1cc(CNCCCNC(=O)c2ccccc2CO)ccc1O`, the IC50 is reported as 113 µM.
Work on `COc1cc(CNCCCCCCCN2C(=O)c3cccc4cccc(c34)C2=O)ccc1O` yielded an IC50 of 70 µM.

Test system: not listed separately
Assay: Antioxidant activity assessed as trolox equivalent of AAPH-induced radical scavenging activity preincubated for 10 mins followed by AAPH addition and measured every minute for 35 mins by ORAC fluorescein assay
Format: functional
Conditions: time min <=35
`COc1cc(CNCCCCN2C(=O)c3cccc4cccc(c34)C2=O)ccc1O` gave an Activity of 8.1.
`COc1cc(C=O)ccc1O` [VANILLIN] showed an Activity of 2.2.
For `COc1cc(CNCCCCCCN2C(=O)c3ccccc3C2=O)ccc1O`, the Activity was 13.2.
`COc1cc(CN(CCCN2C(=O)c3cccc4cccc(c34)C2=O)Cc2ccc(O)c(OC)c2)ccc1O` showed an Activity of 9.43.
Work on `COc1cc(CNCCCCCCCN2C(=O)c3cccc4cccc(c34)C2=O)ccc1O` yielded an Activity of 6.7.
